Compound activity as filed in PubChem.
Only some compounds are listed: those with a hit (about 2.3% of all), similar ones and a draw of the others.
TRPC4 PAM = positive allosteric modulators of TRPC4, primary screen, cell-based, mouse TRPC4beta, HEK293 mu-opioid, Fluo-4 calcium. Short transient receptor potential channel 4 (Mus musculus), Q9QUQ5. DAMGO EC20, Fluo-4 Ca2+ flux; active compounds read high. B-score at 10 µM. actives 0.42% (n = 310,000);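 active = B-score of calcium response area above 5 SD of library B-scores, with initial fluorescence ratio within 5 SD of library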;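 note: B-score of integrated fluorescence ratio over time as area under calcium response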
TRPC4 block = inhibitors of mouse TRPC4 channel, primary screen, Fluo4 calcium, HEK293 TRPC4beta/mu-opioid cells | Short transient receptor potential channel 4 (Mus musculus), Q9QUQ5 | B-score at 10 µM | actives 0.39% (n = 300,000) | AID 2247, 2010 | DAMGO-evoked Fluo4 calcium flux; active compounds read low;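 active = B-score over 3 SD under the library average, no early fluorescence shift, positive overall ratio signal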
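Assay system: HEK293 cells with stable TRPC4beta plus mu-opioid receptor expression; Probe or stimulus: DAMGO in two steps, submaximal then maximal; Dosing: single-point compound dosing; Measured by: Fluo4 calcium-dye fluorescence, kinetic read; Read-out basis: B score from integrated Fluo4 fluorescence ratio.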
TRPC6 activator = mouse TRPC6 channel activators, primary screen, cell-based, HEK293, membrane potential dye. Short transient receptor potential channel 6 (Mus musculus), Q61143. HEK293-TRPC6 membrane potential dye fluorescence; active compounds read high. B-score at 10 µM. actives 0.13% (n = 310,000);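 active = B-score of the integrated fluorescence ratio above library mean plus 3 SD, and starting fluorescence ratio within library mean plus 5 SD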;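 note: higher score means more depolarization so channel activation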
TRPC6 inhibitor = mouse TRPC6 channel inhibitors, primary screen, cell-based, HEK293, membrane potential dye. Short transient receptor potential channel 6 (Mus musculus), Q61143. ACh-evoked depolarization; active compounds read low. B-score at 10 µM. actives 1.1% (n = 310,000). AID 2553, 2010;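 active = B-score under library mean minus 3 SD, initial fluorescence not abnormally high, positive integrated signal ratio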;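 note: B-score derived from integrated fluorescence ratio over the kinetic read; more negative B-score means stronger inhibition of depolarization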
TRPC4 agonist = activators of mouse TRPC4 channel, primary screen, Fluo4 calcium, HEK293 TRPC4beta/mu-opioid cells; Short transient receptor potential channel 4 (Mus musculus), Q9QUQ5; Fluo4 calcium fluorescence; active compounds read high; B-score at 10 µM; actives 0.49% (n = 310,000); AID 2237, 2010;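 active = B-score above 5 SD of library B-scores, and initial fluorescence ratio not above library mean plus 5 SD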;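 note: positive B-score marks a calcium rise read as TRPC4 activation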
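Assay system: HEK293 stable line with TRPC4beta plus mu-opioid receptor. Times: dye 45 min RT, read 110 s. Measured by: kinetic Fluo4 calcium fluorescence. Measure: B score of integrated ratio. Controls: assay buffer as low control, maximal DAMGO as high control.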
Active calls of the source: *; i = inactive.

SMILES	TRPC4 PAM	TRPC4 block	TRPC6 activator	TRPC6 inhibitor	TRPC4 agonist
CN(C)c1nc(N)c2ncc(=S)[nH]c2n1	i	i	i	i	i
COc1ccc(C(CNCC(O)COc2c(C)ccc(C)c2C)N(C)C)cc1 (configuration not stated)	i	i	i	i	68*
CCOC(=O)C1(CCc2ccccc2)CCN(Cc2ccn[nH]2)CC1	i	-6*	i	i	i
CCCN(C(=O)COC(=O)C12CCC(=O)N1c1ccccc1S2)c1c(N)n(Cc2ccccc2)c(=O)[nH]c1=O (configuration not stated)	i	-7*	i	i	55*
Cc1ccc(CNC(=O)C2CCC(=O)N(CCCN3CCOCC3)C2)cc1 (configuration not stated)	i	i	i	i	i
CN(Cc1ccccc1)C(=O)CSc1nnc(-c2ccco2)n1-c1ccccc1	i	-7*	i	i	i
Cn1c2ccccc2c(=O)c2c(=O)n(C3CCCCC3)c(-c3ccco3)nc21	i	i	i	i	116*
COc1ccc(-c2nnc(-c3cc4c(ccc5ccccc54)oc3=O)o2)cc1	i	i	i	i	i
CCn1c(SCC(=O)Nc2ccccc2C(=O)OC)nnc1-c1ccoc1C	i	i	i	i	i
CCOC(=O)C1=C(Cc2ccc(C)cc2)C(=O)c2ccccc2C1=O	i	i	13*	i	i
COc1ccc(Nc2cc(C)c3c(O)cccc3n2)cc1	i	-5*	i	i	i
Cc1nn(-c2cc(C(F)(F)F)ccc2Cl)c2nc(C(F)(F)F)[nH]c(=O)c12	i	i	i	i	i
CC(=O)N1N=C(c2c(-c3ccccc3)c3cc(C)ccc3[nH]c2=O)CC1c1ccco1 (configuration not stated)	24*	i	i	i	i
Cc1cccc(C(=O)NNC(=S)NC(=O)c2cccs2)c1	i	i	i	i	212*
O=C(N/N=C/c1cccc2ccccc12)c1ccccc1Cl	10*	i	i	i	i
COc1ccc(N(CC(=O)NC2CCCCC2C)S(=O)(=O)c2c(C)nn(C)c2C)cc1 (configuration not stated)	i	i	i	i	i
Cc1csc(-c2cnn(-c3ccccc3)c2NC(=O)c2ccc(C(F)(F)F)cc2)n1	i	i	i	i	i
Cn1c(N2CCC(C(N)=O)CC2)nc2c1c(=O)n(Cc1ccc(Br)cc1)c(=O)n2C	15*	i	i	i	i
Cc1cccc(OCC(=O)Nc2ccc(S(=O)(=O)N3CCN(C)CC3)cc2)c1	i	i	i	i	i
COc1ccc(OC)c(-c2cc(C3CCN(c4cc(Cl)nc(N)n4)CC3)[nH]n2)c1	12*	i	i	i	i
CCOc1ccccc1NC(=S)Nc1ccc(S(N)(=O)=O)cc1	i	i	i	i	i
CC(C)NC(=O)c1ccc2c(=O)n(C3CCCC3)c(=S)[nH]c2c1	i	i	i	i	i
CN1CCN(CC(=O)N2c3ccccc3C(=O)Nc3cccnc32)CC1	i	i	i	-6*	i
Nc1nonc1C(=O)NCCN=Cc1cc(Cc2ccccc2)cc(Br)c1O	i	i	i	i	i
NC(=O)C1CCCN(CC(O)COCc2ccc(Cl)cc2)C1 (configuration not stated)	i	i	i	i	189*
Cc1csc(CN(C)C(=O)CC2C(=O)NCCN2Cc2ccc(Cl)c(F)c2)n1 (configuration not stated)	12*	i	i	i	i
C(=C/c1ccnc2nc(SC/C=C/c3ccccc3)nn12)/c1ccccc1	i	i	i	i	i
COc1ccc(Cl)cc1C(=O)NCC(c1ccco1)N1CCCC1 (configuration not stated)	i	i	i	i	52*
